Assay [1] addresses T1, Alpha adrenergic receptor 1A and 1B (Rattus norvegicus, UniProt P15823+P43140).
T1 sequence (P15823 whole entry): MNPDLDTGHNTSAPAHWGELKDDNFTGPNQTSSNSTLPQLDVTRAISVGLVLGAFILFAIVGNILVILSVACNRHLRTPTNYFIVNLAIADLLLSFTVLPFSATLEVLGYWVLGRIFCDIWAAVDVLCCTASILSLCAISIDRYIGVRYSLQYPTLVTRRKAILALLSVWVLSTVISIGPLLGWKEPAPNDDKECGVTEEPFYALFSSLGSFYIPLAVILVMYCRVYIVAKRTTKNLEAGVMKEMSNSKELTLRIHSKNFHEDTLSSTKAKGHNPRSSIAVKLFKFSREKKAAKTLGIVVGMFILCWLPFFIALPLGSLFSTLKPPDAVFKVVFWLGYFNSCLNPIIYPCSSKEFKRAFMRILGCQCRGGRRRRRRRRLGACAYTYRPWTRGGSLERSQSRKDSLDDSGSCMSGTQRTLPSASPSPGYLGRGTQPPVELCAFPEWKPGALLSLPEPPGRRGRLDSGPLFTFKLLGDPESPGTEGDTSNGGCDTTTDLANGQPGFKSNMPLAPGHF
T1 sequence (P43140 whole entry): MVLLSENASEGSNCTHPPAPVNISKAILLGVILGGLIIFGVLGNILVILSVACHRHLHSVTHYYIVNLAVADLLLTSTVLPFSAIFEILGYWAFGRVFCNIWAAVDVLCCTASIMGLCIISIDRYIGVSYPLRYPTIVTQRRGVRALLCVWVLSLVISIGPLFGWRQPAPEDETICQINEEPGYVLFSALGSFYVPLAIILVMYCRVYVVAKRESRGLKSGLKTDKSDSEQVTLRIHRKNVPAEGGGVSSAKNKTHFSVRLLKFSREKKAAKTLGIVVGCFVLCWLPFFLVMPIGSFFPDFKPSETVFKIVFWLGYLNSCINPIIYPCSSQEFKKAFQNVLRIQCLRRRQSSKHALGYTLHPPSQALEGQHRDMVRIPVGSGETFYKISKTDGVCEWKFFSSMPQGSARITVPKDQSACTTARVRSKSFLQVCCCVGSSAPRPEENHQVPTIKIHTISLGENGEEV
Nature of the assay: Binding affinity at Alpha-1 adrenergic receptor in rat brain homogenates by [3H]- prazosin displacement. The assay is classed as tissue-based.

Assay [2] has as its target T2, D(4) dopamine receptor (Homo sapiens, UniProt P21917).
T2 sequence (P21917 whole entry): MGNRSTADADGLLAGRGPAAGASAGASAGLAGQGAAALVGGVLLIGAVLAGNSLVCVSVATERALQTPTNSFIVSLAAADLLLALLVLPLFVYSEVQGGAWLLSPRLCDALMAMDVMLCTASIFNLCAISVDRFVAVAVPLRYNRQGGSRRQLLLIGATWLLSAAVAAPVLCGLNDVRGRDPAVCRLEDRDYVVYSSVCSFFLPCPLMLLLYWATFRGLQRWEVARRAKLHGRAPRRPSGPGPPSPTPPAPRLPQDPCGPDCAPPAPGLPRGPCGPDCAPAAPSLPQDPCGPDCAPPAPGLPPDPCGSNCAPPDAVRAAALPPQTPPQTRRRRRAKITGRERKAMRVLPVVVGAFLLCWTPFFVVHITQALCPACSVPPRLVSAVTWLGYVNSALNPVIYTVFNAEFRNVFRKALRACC
Nature of the assay: Binding affinity at human Dopamine receptor D4 by [3H]- YM 09151 displacement; Not active.

Assay [3] concerns the target T3, D(2) dopamine receptor (Homo sapiens, UniProt P14416). Nature of the assay: Binding affinity at human Dopamine receptor D2 by [3H]- YM 09151 displacement; Not active. In short, it runs like this: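 Competitive radioligand displacement on cloned human D2 receptor, with [3H]YM 09151 as the displaced ligand.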
The target in assay [4] is T3, D(2) dopamine receptor.
The target in assay [5] is T2, D(4) dopamine receptor. The assay can be described thus: Binding affinity at human Dopamine receptor D4 by [3H]- YM 09151 displacement.

pKi: −log10 of the molar value. A value given as a limit tells only on which side of the number the result lay.

T3 sequence (P14416 whole entry): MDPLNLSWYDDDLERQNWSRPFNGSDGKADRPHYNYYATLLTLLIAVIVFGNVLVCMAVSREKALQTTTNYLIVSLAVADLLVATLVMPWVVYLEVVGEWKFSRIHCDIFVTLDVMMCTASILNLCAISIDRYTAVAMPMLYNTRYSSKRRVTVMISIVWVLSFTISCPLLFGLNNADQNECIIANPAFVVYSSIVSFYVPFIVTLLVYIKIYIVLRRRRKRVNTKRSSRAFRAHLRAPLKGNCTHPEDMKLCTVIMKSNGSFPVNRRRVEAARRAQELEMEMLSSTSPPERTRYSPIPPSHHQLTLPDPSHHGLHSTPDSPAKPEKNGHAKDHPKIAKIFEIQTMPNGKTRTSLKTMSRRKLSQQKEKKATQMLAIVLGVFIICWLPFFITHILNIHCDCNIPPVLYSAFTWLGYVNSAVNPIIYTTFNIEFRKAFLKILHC

The Ki is a measure of affinity in units of concentration, obtained from inhibition or displacement. A higher Ki goes with weaker binding. `Clc1ccc(N2CCN(C[C@H]3C[C@@H]3c3ccccc3)CC2)c(Cl)c1` displayed a Ki in assay [1] of 0.322 µM.
In the case of `CCOC(=O)C1(N2CCN(Cc3ccc(Cl)cc3)CC2)Cc2ccccc2NC1=O` (stereo unspecified), the Ki entry on D(4) dopamine receptor [2] and at D(2) dopamine receptor [3] was “Not Active” each time.
The term pKi denotes the negative decadic logarithm of the Ki, by convention in mol/L. In the case of `CCN1C(=O)C(N2CCN(Cc3ccc(C)cc3)CC2)CCc2ccccc21` (stereo unspecified), the pKi at D(2) dopamine receptor [4] is less than 6.00; at D(4) dopamine receptor [5], 5.53. Further, in assay [1], the Ki is 0.815 µM.
With `Cc1ccc(CN2CCN(C3(C)C(=O)N(C)c4ccccc43)CC2)cc1` (stereo unspecified), the pKi on D(2) dopamine receptor [4] and at D(4) dopamine receptor [5] was less than 6.00 throughout. The Ki in assay [1] was more than 10 µM.
As for `CN(C(=O)CN1CCN(Cc2ccc(Cl)cc2)CC1)c1ccccc1`, the figures for the negative-log Ki (pKi) at D(2) dopamine receptor [4] and on D(4) dopamine receptor [5] were less than 6.00 and 7.23, respectively. This compound displayed a Ki in assay [1] of more than 10 µM.
The corresponding values for `CCN1C(=O)C(CC)(N2CCN(Cc3ccc(Cl)cc3)CC2)c2ccccc21` (stereo unspecified) are less than 6.00, 5.15 and more than 10 µM.
With `CCN1C(=O)C(CC)(N2CCN(Cc3ccc(C)cc3)CC2)c2ccccc21` (stereo unspecified), the negative logarithm of the Ki (pKi) at D(2) dopamine receptor [4] and at D(4) dopamine receptor [5] was less than 6.00 throughout. In addition, the Ki in assay [1] is more than 10 µM.
`Cc1ccc(CN2CCN(C3CCc4ccccc4N(C)C3=O)CC2)cc1` (stereo unspecified): the pKi is less than 6.00 at D(2) dopamine receptor [4] and 5.36 at D(4) dopamine receptor [5]. Besides, the Ki in assay [1] was found to be 2.038 µM.
As to `CN1C(=O)C(N2CCN(Cc3ccc(Cl)cc3)CC2)Cc2ccccc21` (stereo unspecified), the pKi on D(2) dopamine receptor [4] was 6.88; on D(4) dopamine receptor [5] it was 8.40. In assay [1], this compound returned an inhibition constant Ki of 2.003 µM.
The corresponding values for `O=C1Nc2ccccc2C1N1CCN(Cc2ccc(Cl)cc2)CC1` (stereo unspecified) are less than 6.00, less than 6.00 and more than 10 µM.
On to `CCOC(=O)C(Cc1ccccc1[N+](=O)[O-])(C(=O)OCC)N1CCN(Cc2ccc(Cl)cc2)CC1`, for which the Ki entry at D(4) dopamine receptor [2] and on D(2) dopamine receptor [3] was “Not Active” each time.
On to `CN1C(=O)C(N2CCN(Cc3ccc(Cl)cc3)CC2)CCc2ccccc21` (stereo unspecified), for which the negative-log Ki (pKi) at D(2) dopamine receptor [4] was 5.13; on D(4) dopamine receptor [5], 5.61. The compound further registered a Ki in assay [1] of 2.878 µM.
`CCOC(=O)C(C(=O)OCC)N1CCN(Cc2ccc(Cl)cc2)CC1`: the Ki entry on D(4) dopamine receptor [2] and on D(2) dopamine receptor [3] was “Not Active” throughout.
With `CCOC(=O)C(Cc1ccccc1N)(C(=O)OCC)N1CCN(Cc2ccc(Cl)cc2)CC1`, the inhibitory constant (Ki) entry on D(4) dopamine receptor [2] and on D(2) dopamine receptor [3] was “Not Active” throughout.
As for `Fc1ccc(OC[C@@H]2CC[C@H]3CN(c4ncc(F)cn4)CCN3C2)cc1`, the Ki entry on D(4) dopamine receptor [2] and at D(2) dopamine receptor [3] was “Not Active” throughout.
Regarding `O=C1Nc2ccccc2CCC1I` (stereo unspecified), the Ki entry on D(4) dopamine receptor [2] and at D(2) dopamine receptor [3] was “Not Active” in each case.
As to `Cc1ccc(CN2CCN(C3CCc4ccccc4NC3=O)CC2)cc1` (stereo unspecified), the pKi at D(2) dopamine receptor [4] and at D(4) dopamine receptor [5] was less than 6.00 in each case. The Ki in assay [1] is 3.12 µM.
For `O=C1Nc2ccccc2CCC1N1CCN(Cc2ccc(Cl)cc2)CC1` (stereo unspecified), the pKi on D(2) dopamine receptor [4] and at D(4) dopamine receptor [5] was less than 6.00 throughout. In addition, the Ki in assay [1] is 9.591 µM.
On to `Clc1ccc(CN2CCNCC2)cc1`, for which the Ki result at D(4) dopamine receptor [2] and on D(2) dopamine receptor [3] was “Not Active” in each case.
`O=C1Nc2ccccc2CC1N1CCN(Cc2ccc(Cl)cc2)CC1` (stereo unspecified): the pKi on D(2) dopamine receptor [4] was 5.86; on D(4) dopamine receptor [5], 7.00. Also, in assay [1], the Ki was determined as 2.003 µM.
The corresponding values for `CCN1C(=O)C(N2CCN(Cc3ccc(Cl)cc3)CC2)CCc2ccccc21` (stereo unspecified) are less than 6.00, 5.82 and 2.678 µM.
With `O=C1Nc2ccccc2C1Cl` (stereo unspecified), the Ki result on D(4) dopamine receptor [2] and at D(2) dopamine receptor [3] was “Not Active” throughout.
With `CN1C(=O)C(C)(N2CCN(Cc3ccc(Cl)cc3)CC2)c2ccccc21` (stereo unspecified), the pKi on D(2) dopamine receptor [4] and at D(4) dopamine receptor [5] was less than 6.00 each time. In assay [1], the Ki was more than 10 µM.
Turning to `Cc1ccc(CN2CCN(C3C(=O)Nc4ccccc43)CC2)cc1` (stereo unspecified), the pKi at D(2) dopamine receptor [4] and at D(4) dopamine receptor [5] was less than 6.00 in each case. Also, in assay [1], the Ki is more than 10 µM.
Turning to `CCN1C(=O)C(N2CCN(Cc3ccc(Cl)cc3)CC2)Cc2ccccc21` (stereo unspecified), the pKi is 7.68 on D(2) dopamine receptor [4] and 8.40 on D(4) dopamine receptor [5]. This compound also registered a Ki in assay [1] of 1.265 µM.
As for `Cc1cnc(N2CCN(Cc3c[nH]c(-c4ccccc4)n3)CC2)nc1`, the Ki entry at D(4) dopamine receptor [2] and at D(2) dopamine receptor [3] was “Not Active” each time.
Consider `Clc1ccc(N2CCN(Cc3c[nH]c4ncccc34)CC2)cc1` [L-745870], for which the inhibition constant Ki entry on D(4) dopamine receptor [2] and on D(2) dopamine receptor [3] was “Not Active” in each case.
Turning to `NS(=O)(=O)c1ccc(N2CCN(CC[C@@H]3OCCc4ccccc43)CC2)cc1` [SONEPIPRAZOLE], the Ki entry at D(4) dopamine receptor [2] and at D(2) dopamine receptor [3] was “Not Active” throughout.
